In ChEMBL document CHEMBL1148506, “Structure-activity relationships of new 1H-imidazo[4,5-c]quinolin-4-amine derivatives as allosteric enhancers of the A3 adenosine receptor” (J Med Chem, 2006):

How the values were obtained:
[1] = target: T1, Adenosine receptor A3 (Homo sapiens) (UniProt P0DMS8); assay: Displacement of [125I]I-AB-MECA from human adenosine A3 receptor in CHO membrane at 10 uM; assay type: cell membranes
T1 sequence (whole entry): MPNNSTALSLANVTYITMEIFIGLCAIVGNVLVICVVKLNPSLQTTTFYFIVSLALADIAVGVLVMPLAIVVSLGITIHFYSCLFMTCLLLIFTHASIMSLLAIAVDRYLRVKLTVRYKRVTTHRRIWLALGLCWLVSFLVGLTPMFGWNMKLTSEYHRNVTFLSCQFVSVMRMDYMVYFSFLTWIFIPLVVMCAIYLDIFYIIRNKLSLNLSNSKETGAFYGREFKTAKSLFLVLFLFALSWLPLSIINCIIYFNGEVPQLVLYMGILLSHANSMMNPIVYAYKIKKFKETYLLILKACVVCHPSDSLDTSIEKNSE
Outline: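 Membranes from CHO cells stably expressing human A3AR (20 μg protein) incubated with 0.5 nM [125I]I-AB-MECA and 10 μM test ligand, 60 min at 25°C, in 50 mM Tris·HCl pH 8.0, 10 mM MgCl2, 1 mM EDTA. Nonspecific binding defined with 10 μM NECA; filtration, gamma counting. Mean of 2-4 experiments in duplicate.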

[2] = target: T1, Adenosine receptor A3 (Homo sapiens); assay: Decrease in dissociation of [125I]I-AB-MECA from human adenosine A3 receptor in CHO membrane at 10 uM relative to control after 30 min; assay type: cell membranes; design: scale not given: the % may be the effect or the level left
Outline: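 Membranes (20 μg) preloaded with 0.5 nM [125I]I-AB-MECA, 60 min at 25°C, in 50 mM Tris-HCl pH 8.0 with 10 mM MgCl2 and 1 mM EDTA. Dissociation started with 3 μM Cl-IB-MECA, with or without 10 μM modulator. Binding read by rapid filtration at 30 min; reported as % decrease in dissociation versus control (100%).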

[3] = target: T1, Adenosine receptor A3 (Homo sapiens); assay: Increase of efficacy at human adenosine A3 receptor in CHO cells at 10 uM relative to 2-Cl-IB-MECA
[4] = target: T2, Adenosine receptor A2b (Homo sapiens) (UniProt P29275); assay: Antagonist activity at human adenosine A2B receptor assessed as inhibition of NECA-induced cAMP accumulation in CHO membrane at 10 uM; design: scale not given: the % may be the effect or the level left
T2 sequence (whole entry): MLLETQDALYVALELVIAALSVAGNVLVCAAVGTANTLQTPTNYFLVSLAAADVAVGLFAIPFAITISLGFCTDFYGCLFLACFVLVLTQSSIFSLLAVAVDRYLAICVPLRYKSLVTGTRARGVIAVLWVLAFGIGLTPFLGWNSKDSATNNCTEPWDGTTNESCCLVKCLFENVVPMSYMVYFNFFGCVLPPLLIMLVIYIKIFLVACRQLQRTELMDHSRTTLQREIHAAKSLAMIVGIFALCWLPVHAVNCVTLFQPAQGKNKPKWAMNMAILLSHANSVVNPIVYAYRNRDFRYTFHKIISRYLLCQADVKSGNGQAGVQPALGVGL

Adenosine receptor A1 = target: T3, Adenosine receptor A1 (Homo sapiens, UniProt P30542); assay: Displacement of [3H]R-PIA from human adenosine A1 receptor in CHO membrane; assay type: cell membranes
T3 sequence (P30542 whole entry): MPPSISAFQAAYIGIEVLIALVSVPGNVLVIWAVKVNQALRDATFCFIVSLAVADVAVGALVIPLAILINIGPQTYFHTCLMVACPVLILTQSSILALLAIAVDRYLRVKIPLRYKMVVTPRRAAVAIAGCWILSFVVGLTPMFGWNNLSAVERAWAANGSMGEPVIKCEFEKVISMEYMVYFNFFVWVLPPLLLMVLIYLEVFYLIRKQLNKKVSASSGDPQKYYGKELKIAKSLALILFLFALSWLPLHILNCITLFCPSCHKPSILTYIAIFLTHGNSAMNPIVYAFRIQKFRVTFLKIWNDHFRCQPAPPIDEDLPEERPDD
Outline: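 Membranes (40 μg/tube) from CHO cells stably expressing human A1AR, incubated with 2 nM [3H]R-PIA at 25 °C for 60 min in 50 mM Tris·HCl pH 7.4, 10 mM MgCl2. Membranes stored with 3 U/mL adenosine deaminase. Nonspecific binding defined with 10 μM N6-cyclopentyladenosine. Reaction ended by GF/B filtration.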

[5] = target: T4, Adenosine receptor A1 (Homo sapiens) (UniProt P30542); assay: Displacement of [3H]R-PIA from human adenosine A1 receptor in CHO membrane at 10 uM; assay type: cell membranes
T4 sequence (whole entry): T3 sequence (P30542 whole entry)

Adenosine receptor A2a [6] = target: T5, Adenosine receptor A2a (Homo sapiens, UniProt P29274); assay: Displacement of [3H]CGS21680 from human adenosine A2A receptor in HEK293 cells
Adenosine receptor A2a [7] = target: T5, Adenosine receptor A2a; assay: Displacement of [3H]CGS21680 from human adenosine A2A receptor in HEK293 cells at 10 uM

T5 sequence (P29274 whole entry): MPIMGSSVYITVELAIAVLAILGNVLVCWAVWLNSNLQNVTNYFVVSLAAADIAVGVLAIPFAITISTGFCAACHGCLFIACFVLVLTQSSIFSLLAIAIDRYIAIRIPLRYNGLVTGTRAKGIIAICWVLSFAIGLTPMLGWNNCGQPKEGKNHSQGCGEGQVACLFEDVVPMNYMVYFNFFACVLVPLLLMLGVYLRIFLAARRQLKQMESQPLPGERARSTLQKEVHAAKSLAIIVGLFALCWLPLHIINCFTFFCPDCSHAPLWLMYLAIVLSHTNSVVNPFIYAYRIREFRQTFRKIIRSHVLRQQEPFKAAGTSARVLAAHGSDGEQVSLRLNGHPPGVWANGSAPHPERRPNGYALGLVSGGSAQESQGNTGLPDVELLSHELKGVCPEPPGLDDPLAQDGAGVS

SMILES | Activity [1] [%] | Activity [2] [%] | Activity [3] [%] | Activity [4] [%] | Ki (Adenosine receptor A1) [µM] | Activity [5] [%] | Ki (Adenosine receptor A2a [6]) [µM] | Activity (Adenosine receptor A2a [7]) [%]
c1ccc(Nc2nc3ccccc3c3[nH]c(C4CCCC4)nc23)cc1 | 90 | 174 | 138 | -6.8 |  |  |  | 
Clc1ccc(Nc2nc3ccccc3c3[nH]c(C4CCCC4)nc23)cc1Cl | 67 | 144 | 141 | -6.7 | > 10 | 15 | > 10 | 0
Clc1ccc(Nc2[nH]c3ccccc3c3nc(-c4ccco4)nc2-3)cc1Cl | 78 | 98 | 95 | 9 |  | -4 |  | 70
c1ccc2c3nc(C4CCCC4)nc-3c(Nc3ccc4c(c3)CCC4)[nH]c2c1 | 69 | 108 | 111 | -10.7 |  | 21 |  | 8
Clc1ccc(Nc2nc3ccccc3c3[nH]c(C4CCC4)nc23)cc1Cl | 52 |  | 126 | -5.5 |  | -5 |  | 0.4
Clc1ccc(Nc2nc3ccccc3c3[nH]c(C4CCCC4)nc23)cc1 | 82 | 159 | 136 | -10.2 | > 10 | 22 | > 10 | 17
c1ccc2c3nc(C4CCCC4)nc-3c(Nc3ccc4cc[nH]c4c3)[nH]c2c1 | 89 | 126 | 125 | 10.1 |  | 70 |  | 74
c1ccc2c3nc(C4CCCC4)nc-3c(Nc3ccc4c[nH]nc4c3)[nH]c2c1 | 67 | 109 | 96 | 5 |  | 56 |  | 68
Clc1ccc(Nc2nc3ccccc3c3nc(C4CCCCC4)[nH]c23)cc1Cl | 45 | 173 | 145 | -5.6 |  | -2 |  | -1
COc1ccc(Nc2nc3ccccc3c3nc(C4CCCC4)[nH]c23)cc1 | 92 | 166 | 132 | 7.3 |  |  | > 10 | 16
Clc1ccc(Nc2nc3ccccc3c3[nH]c(C4CCCCCC4)nc23)cc1Cl | 68 | 130 | 115 | -7.3 |  | -4 |  | -2
c1ccc(CNc2[nH]c3ccccc3c3nc(C4CCCC4)nc2-3)cc1 | 86 | 145 | 147 | -3.4 |  | 28 |  | 77
COc1ccc(CNc2[nH]c3ccccc3c3nc(C4CCCC4)nc2-3)cc1 | 80 | 101 | 109 | 0.3 |  | 59 |  | 60
c1ccc(CCNc2[nH]c3ccccc3c3nc(C4CCCC4)nc2-3)cc1 | 84 | 154 | 137 | -11.6 |  | 52 |  | 91
Clc1ccc(Nc2[nH]c3ccccc3c3ncnc2-3)cc1Cl | 39 | 91 | 92 | 10.2 |  | 1.8 |  | -0.8
CCCCCc1nc2c(Nc3ccc(Cl)c(Cl)c3)[nH]c3ccccc3c-2n1 | 84 | 116 | 102 | -9.3 |  | 43.9 |  | -1
Cc1ccc(Nc2nc3ccccc3c3[nH]c(C4CCCC4)nc23)cc1 | 87 | 153 | 128 | -4.1 |  |  |  | 
OCc1cccc(Nc2[nH]c3ccccc3c3nc(C4CCCC4)nc2-3)c1 | 56 | 129 | 118 | -4.1 |  | 51 |  | 49
